Test [1] addresses T1, Muscarinic receptor 2 (Cavia porcellus) (UniProt Q8VH27).
T1 sequence (whole entry): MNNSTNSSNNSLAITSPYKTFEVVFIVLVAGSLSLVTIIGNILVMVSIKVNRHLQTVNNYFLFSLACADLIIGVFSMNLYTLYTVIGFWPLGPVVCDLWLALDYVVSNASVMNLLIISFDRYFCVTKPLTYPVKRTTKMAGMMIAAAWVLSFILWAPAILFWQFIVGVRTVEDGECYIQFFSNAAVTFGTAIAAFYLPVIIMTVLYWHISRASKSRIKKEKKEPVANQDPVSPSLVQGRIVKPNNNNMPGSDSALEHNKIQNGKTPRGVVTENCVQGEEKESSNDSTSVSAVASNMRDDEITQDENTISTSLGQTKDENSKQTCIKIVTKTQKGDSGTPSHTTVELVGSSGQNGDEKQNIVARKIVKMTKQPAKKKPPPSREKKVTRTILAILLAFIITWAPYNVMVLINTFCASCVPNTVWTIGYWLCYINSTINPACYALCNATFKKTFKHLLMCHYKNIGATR
The test is described as follows: (§1) Antagonist activity at muscarinic M2 receptor in guinea pig left atrium assessed as effect on electrically-stimulated inotropic activity after 60 mins. The test is classed as functional, tissue-based. As to conditions: Cardiac atrium.

Test [2] deals with T2, Muscarinic acetylcholine receptor M2 (Homo sapiens, UniProt P08172).
T2 sequence (P08172 whole entry): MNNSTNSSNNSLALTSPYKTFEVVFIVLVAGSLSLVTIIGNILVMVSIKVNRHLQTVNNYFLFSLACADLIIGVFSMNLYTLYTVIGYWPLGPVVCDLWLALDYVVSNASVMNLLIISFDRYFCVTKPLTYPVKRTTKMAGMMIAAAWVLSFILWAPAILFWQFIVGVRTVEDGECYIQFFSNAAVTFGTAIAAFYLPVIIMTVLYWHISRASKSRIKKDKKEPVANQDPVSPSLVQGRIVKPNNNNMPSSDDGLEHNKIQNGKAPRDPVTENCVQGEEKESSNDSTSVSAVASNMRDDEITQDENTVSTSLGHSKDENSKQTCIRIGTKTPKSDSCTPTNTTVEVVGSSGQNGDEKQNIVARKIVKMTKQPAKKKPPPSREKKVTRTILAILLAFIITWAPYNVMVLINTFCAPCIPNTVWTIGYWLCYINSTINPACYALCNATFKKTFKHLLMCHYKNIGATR
Description: Displacement of [3H]NMS from human cloned muscarinic M2 receptor expressed in CHO cells by scintillation counting. The test is classed as cell-based. The essentials: (§2)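 Equilibrium radioligand binding in CHO cells expressing the human muscarinic subtype, following the authors' earlier protocol.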
A general note: Loss of bound radioactivity is the signal in a displacement assay; it reports binding, not function.

Test [3] concerns the target Muscarinic acetylcholine receptor M3 (Cavia porcellus) (UniProt Q8VH26). Description: Antagonist activity at muscarinic M3 receptor in guinea pig ileum assessed as effect on isotonic tension after 60 mins. The test is classed as functional, tissue-based.
Test [4] addresses T3, Muscarinic acetylcholine receptor M1 (Homo sapiens, UniProt P11229).
T3 sequence (P11229 whole entry): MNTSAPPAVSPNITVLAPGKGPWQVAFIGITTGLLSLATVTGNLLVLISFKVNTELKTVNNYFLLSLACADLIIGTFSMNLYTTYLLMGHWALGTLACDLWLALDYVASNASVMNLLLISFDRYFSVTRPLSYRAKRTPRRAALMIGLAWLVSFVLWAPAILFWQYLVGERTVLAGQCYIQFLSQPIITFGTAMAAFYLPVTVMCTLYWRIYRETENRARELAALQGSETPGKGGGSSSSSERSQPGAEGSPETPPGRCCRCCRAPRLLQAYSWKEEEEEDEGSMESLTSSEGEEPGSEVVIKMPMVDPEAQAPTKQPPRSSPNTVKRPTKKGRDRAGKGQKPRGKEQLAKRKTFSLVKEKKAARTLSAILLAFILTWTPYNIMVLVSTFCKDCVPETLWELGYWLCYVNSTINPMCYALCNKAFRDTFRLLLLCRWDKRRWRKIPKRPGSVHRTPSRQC
Description: Displacement of [3H]NMS from human cloned muscarinic M1 receptor expressed in CHO cells by scintillation counting. The test is classed as cell-based.

In test [5] the target is T4, Muscarinic receptor 4 (Cavia porcellus) (UniProt Q8VH25).
T4 sequence (whole entry): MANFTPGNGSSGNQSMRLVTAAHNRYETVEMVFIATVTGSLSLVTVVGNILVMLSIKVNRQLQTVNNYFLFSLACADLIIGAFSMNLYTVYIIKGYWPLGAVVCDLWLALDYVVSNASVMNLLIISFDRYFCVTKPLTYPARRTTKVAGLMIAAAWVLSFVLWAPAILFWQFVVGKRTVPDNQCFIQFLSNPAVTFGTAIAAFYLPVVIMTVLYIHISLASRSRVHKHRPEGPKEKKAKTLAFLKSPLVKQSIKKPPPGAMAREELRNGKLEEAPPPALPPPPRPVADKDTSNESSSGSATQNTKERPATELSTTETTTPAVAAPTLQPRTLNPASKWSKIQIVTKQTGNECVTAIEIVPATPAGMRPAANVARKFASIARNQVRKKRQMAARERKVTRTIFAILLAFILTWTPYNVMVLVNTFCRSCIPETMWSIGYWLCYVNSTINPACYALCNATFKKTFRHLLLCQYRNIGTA
Description: (§3) Antagonist activity at muscarinic M4 receptor in guinea pig lung strips assessed as effect on isotonic contraction after 60 mins. It is filed as functional.

Test [6] has as its target T5, Muscarinic acetylcholine receptor M4 (Homo sapiens, UniProt P08173).
T5 sequence (P08173 whole entry): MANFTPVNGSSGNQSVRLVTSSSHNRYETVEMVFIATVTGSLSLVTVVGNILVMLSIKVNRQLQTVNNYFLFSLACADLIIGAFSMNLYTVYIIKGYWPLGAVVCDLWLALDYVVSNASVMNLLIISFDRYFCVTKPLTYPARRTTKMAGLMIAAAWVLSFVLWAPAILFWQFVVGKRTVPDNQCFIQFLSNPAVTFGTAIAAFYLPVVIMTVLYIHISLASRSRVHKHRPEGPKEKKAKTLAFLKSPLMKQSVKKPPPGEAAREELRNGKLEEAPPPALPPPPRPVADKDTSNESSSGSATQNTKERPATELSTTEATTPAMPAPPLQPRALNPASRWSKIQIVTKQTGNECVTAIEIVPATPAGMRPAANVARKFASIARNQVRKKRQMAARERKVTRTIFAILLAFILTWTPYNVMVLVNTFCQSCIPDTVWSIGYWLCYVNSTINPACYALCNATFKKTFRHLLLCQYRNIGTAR
The test is described as follows: Displacement of [3H]NMS from human cloned muscarinic M4 receptor expressed in CHO cells by scintillation counting. The test is classed as cell-based.

Test [7] addresses Muscarinic acetylcholine receptor M3 (Homo sapiens, UniProt P20309). The test is described as follows: Displacement of [3H]NMS from human cloned muscarinic M3 receptor expressed in CHO cells by scintillation counting. The test is classed as cell-based.
Test [8] is described as follows: Antagonist activity at muscarinic M1 receptor in New Zealand rabbit vas deferens assessed as effect on electrically-stimulated muscle contraction after 60 mins. It is filed as functional, Oryctolagus cuniculus.
Test [9] deals with T6, Muscarinic acetylcholine receptor M5 (Homo sapiens, UniProt P08912).
T6 sequence (P08912 whole entry): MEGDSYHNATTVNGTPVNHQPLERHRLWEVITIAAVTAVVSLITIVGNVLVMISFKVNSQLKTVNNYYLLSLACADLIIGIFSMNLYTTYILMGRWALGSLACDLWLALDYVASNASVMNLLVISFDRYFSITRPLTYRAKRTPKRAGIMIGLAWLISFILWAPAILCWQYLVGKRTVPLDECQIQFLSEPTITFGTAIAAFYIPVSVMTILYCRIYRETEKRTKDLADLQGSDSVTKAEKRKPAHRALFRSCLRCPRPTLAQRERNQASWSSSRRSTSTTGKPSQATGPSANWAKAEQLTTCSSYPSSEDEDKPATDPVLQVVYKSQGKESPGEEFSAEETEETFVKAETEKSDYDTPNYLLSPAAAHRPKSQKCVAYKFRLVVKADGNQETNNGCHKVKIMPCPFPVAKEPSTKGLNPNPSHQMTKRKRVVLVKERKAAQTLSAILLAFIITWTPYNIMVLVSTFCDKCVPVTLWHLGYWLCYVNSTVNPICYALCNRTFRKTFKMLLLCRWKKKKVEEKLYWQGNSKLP
Description: Displacement of [3H]NMS from human cloned muscarinic M5 receptor expressed in CHO cells by scintillation counting. It is filed as cell-based. The essentials: as §2

Another test has as its target T7, Muscarinic receptor 2 (Cavia porcellus, UniProt Q8VH27).
T7 sequence (Q8VH27 whole entry): T1 sequence (whole entry)
The description is as §1. To be noted: read-out: pA2 (converted). The test is classed as functional, tissue-based, Cardiac atrium.

The next test addresses T8, Muscarinic receptor 4 (Cavia porcellus, UniProt Q8VH25).
T8 sequence (Q8VH25 whole entry): T4 sequence (whole entry)
Described as §3. The test is classed as functional. To be noted: read-out: pA2 (converted).

Muscarinic acetylcholine receptor M3 (Cavia porcellus), sequence (Q8VH26 1-587): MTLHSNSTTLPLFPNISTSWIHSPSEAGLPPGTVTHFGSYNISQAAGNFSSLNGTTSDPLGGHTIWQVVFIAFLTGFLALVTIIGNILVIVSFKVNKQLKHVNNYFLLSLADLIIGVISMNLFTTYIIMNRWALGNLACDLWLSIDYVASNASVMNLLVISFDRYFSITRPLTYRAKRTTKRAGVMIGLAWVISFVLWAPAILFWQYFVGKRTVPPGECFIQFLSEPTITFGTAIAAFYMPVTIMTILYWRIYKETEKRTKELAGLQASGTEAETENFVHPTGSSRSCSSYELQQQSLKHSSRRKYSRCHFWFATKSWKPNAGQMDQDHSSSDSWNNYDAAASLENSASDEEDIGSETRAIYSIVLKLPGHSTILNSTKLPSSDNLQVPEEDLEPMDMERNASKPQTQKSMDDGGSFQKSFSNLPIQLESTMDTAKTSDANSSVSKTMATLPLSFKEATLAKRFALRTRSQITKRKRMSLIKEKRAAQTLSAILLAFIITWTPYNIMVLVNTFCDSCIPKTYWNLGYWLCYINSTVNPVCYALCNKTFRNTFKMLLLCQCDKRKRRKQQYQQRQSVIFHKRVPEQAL
Muscarinic acetylcholine receptor M3, sequence (P20309 whole entry): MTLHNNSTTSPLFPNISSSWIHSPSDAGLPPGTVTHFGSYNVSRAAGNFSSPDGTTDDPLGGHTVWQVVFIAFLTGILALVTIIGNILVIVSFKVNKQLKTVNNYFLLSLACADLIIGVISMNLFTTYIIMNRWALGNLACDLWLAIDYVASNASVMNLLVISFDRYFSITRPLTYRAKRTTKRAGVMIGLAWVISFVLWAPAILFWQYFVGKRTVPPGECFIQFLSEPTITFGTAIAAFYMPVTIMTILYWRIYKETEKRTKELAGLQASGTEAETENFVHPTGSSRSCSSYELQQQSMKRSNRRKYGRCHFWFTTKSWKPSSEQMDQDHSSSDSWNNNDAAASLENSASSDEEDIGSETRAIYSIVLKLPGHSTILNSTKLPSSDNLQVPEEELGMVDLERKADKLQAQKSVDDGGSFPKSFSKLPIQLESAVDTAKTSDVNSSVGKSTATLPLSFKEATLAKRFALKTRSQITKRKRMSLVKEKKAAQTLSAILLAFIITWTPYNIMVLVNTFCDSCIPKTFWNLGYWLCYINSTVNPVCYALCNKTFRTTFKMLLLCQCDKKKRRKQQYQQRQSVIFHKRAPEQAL

A word on the pKb: it is −log10 of the Kb, conventionally taken in molar units. The term Ki denotes the equilibrium dissociation constant of an inhibitor or competing ligand from its target. Turning to `C[N+]1(C)CCC[C@@H]1c1ccc([C@](O)(c2ccccc2)C2CCCCC2)o1.[I-]`, the pKb in [1] is 8.49; in test [3], 8.95; in [5], 7.75; in [8], 10.15. The Ki in test [2] was 2.34 nM; in test [4] it was 0.692 nM; in test [6], 4.27 nM; in test [7], 1.51 nM; in test [9] it was 1.55 nM.
For `CN1CCCC1c1ccc(C(c2ccccc2)c2ccccc2)o1` (stereo not drawn), the pKb in test [1] came out at 6.52; in test [3], 6.81; in test [5] it was 5.19; in [8], 6.64. In addition, the Ki is 64.6 nM in test [2]; 42.7 nM in test [4]; 158 nM in test [6]; 85.1 nM in test [7]; 105 nM in [9].
With `CN1CCC[C@@H]1c1ccc([C@](O)(c2ccccc2)C2CCCCC2)o1`, the pKb in test [1] was 7.91; in test [3], 8.76; in [5], 5.92; in test [8], 9.58. The Ki is 4.57 nM in test [2]; 1.23 nM in test [4]; 3.98 nM in test [6]; 1.66 nM in test [7]; 3.31 nM in [9].
As for `CN1CCCC1c1ccc(C(O)(c2ccccc2)c2ccccc2)o1` (racemic), the pKb is 6.92 in [1], 6.65 in test [3], below 5 in test [5] and 6.91 in [8]. Also, the Ki in test [2] was 29.5 nM; in [4], 35.5 nM; in test [6], 105 nM; in test [7], 95.5 nM; in test [9], 97.7 nM.
Turning to `C[N+]1(C)[C@@H]2C[C@@H](OC(=O)[C@H](CO)c3ccccc3)C[C@H]1[C@@H]1O[C@@H]12` [METHSCOPOLAMINE], the Kb on Muscarinic receptor 2 is 0.468 nM; at Muscarinic receptor 4, 6.46 nM.

These data come from ChEMBL document CHEMBL1156772, “Synthesis, affinity profile and functional activity of potent chiral muscarinic antagonists with a pyrrolidinylfuran structure” (J Med Chem, 2010).
